Reference: ChEMBL document CHEMBL1146542, “Cytotoxic flavone analogues of vitexicarpin, a constituent of the leaves of Vitex negundo” (J Nat Prod, 2003)
≈ marks a conversion by molar mass, not a printed value. Calls of active or inactive are those of the source. The rule behind the calls is not given here.

test system: Lu1; test: Inhibition of human Lu1 cells propagated in hollow fibers via subcutaneous site of NCr nu/nu mouse at 10 to 40 mg/kg, ip once daily after 7 days of implantation relative to control; assay type: functional; conditions: dose mg/kg 10-40
Outline: (§1)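 Hollow fiber assay in mice with KB, LNCaP and Lu1 cells, with fibers placed at intraperitoneal and subcutaneous sites. Compound given ip at 10, 20 and 40 mg/kg. Read-out was percent growth inhibition of the cells at each site versus control, and body weight of the mice was monitored.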

Structure (SMILES) | inhibition (INH) [%]
CCCCCC(=O)Oc1cc(-c2oc3cc(OC)c(OC)c(OC(=O)CCCCC)c3c(=O)c2OC)ccc1OC | 0

test system: Col2; test: Cytotoxicity against human Col2 cells; assay type: functional; conditions: read-out: ED50 (the source's name)

Structure (SMILES) | EC50 [µg/mL]
COc1ccc(-c2oc3cc(OC)c(OC)c(OC)c3c(=O)c2OC)cc1OC [HEXAMETHOXYFLAVONE] | > 20
CCC(=O)Oc1cc(-c2oc3cc(OC)c(OC)c(OC(=O)CC)c3c(=O)c2OC)ccc1OC | > 20
CCCCCC(=O)Oc1cc(-c2oc3cc(OC)c(OC)c(OC(=O)CCCCC)c3c(=O)c2OC)ccc1OC | > 20
COc1ccc(-c2oc3cc(OC)c(OC)c(OC(C)=O)c3c(=O)c2OC)cc1OC(C)=O | 15.9 (≈ 34.7 µM)
COc1ccc(-c2oc3cc(OC)c(OC)c(O)c3c(=O)c2OC)cc1OC(=O)c1ccccc1 | > 20
C=CCCC(=O)Oc1cc(-c2oc3cc(OC)c(OC)c(OC(=O)CCC=C)c3c(=O)c2OC)ccc1OC | 15 (≈ 27.9 µM)
CCCC(=O)Oc1cc(-c2oc3cc(OC)c(OC)c(OC(=O)CCC)c3c(=O)c2OC)ccc1OC | 11.7 (≈ 22.7 µM)
COc1ccc(-c2oc3cc(OC)c(OC)c(O)c3c(=O)c2OC)cc1O [CASTICIN] | 12.7 (≈ 33.9 µM)
COc1ccc(-c2oc3cc(OC)c(OC)c(OC(=O)c4ccccc4)c3c(=O)c2OC)cc1OC(=O)c1ccccc1 | > 20

test system: not listed separately; test: Cytotoxicity against human telomerase reverse transcriptase expressing RPE1 cells; assay type: cell-based, TERT-RPE1; conditions: read-out: ED50 (the source's name)

Structure (SMILES) | CC50 [µg/mL]
COc1ccc(-c2oc3cc(OC)c(OC)c(OC)c3c(=O)c2OC)cc1OC [HEXAMETHOXYFLAVONE] | > 20
CCC(=O)Oc1cc(-c2oc3cc(OC)c(OC)c(OC(=O)CC)c3c(=O)c2OC)ccc1OC | 0.5 (≈ 1.03 µM)
CCCCCC(=O)Oc1cc(-c2oc3cc(OC)c(OC)c(OC(=O)CCCCC)c3c(=O)c2OC)ccc1OC | 0.4 (≈ 0.701 µM)
COc1ccc(-c2oc3cc(OC)c(OC)c(OC(C)=O)c3c(=O)c2OC)cc1OC(C)=O | 0.4 (≈ 0.873 µM)
COc1ccc(-c2oc3cc(OC)c(OC)c(O)c3c(=O)c2OC)cc1OC(=O)c1ccccc1 | 3.6 (≈ 7.52 µM)
C=CCCC(=O)Oc1cc(-c2oc3cc(OC)c(OC)c(OC(=O)CCC=C)c3c(=O)c2OC)ccc1OC | 0.6 (≈ 1.11 µM)
CCCC(=O)Oc1cc(-c2oc3cc(OC)c(OC)c(OC(=O)CCC)c3c(=O)c2OC)ccc1OC | 0.6 (≈ 1.17 µM)
COc1ccc(-c2oc3cc(OC)c(OC)c(O)c3c(=O)c2OC)cc1O [CASTICIN] | 0.2 (≈ 0.534 µM)
COc1ccc(-c2oc3cc(OC)c(OC)c(OC(=O)c4ccccc4)c3c(=O)c2OC)cc1OC(=O)c1ccccc1 | 4.3 (≈ 7.38 µM)

test system: Lu1; test: Inhibition of human Lu1 cells propagated in hollow fibers via intraperitoneal site of NCr nu/nu mouse at 10 to 40 mg/kg, ip once daily after 7 days of implantation relative to control; assay type: functional, organism-based; conditions: not given; outline: as §1

Structure (SMILES) | Activity
CCCCCC(=O)Oc1cc(-c2oc3cc(OC)c(OC)c(OC(=O)CCCCC)c3c(=O)c2OC)ccc1OC | inactive

test system: LNCaP; test: Cytotoxicity against human LNCAP cells; assay type: functional; conditions: read-out: ED50 (the source's name)

Structure (SMILES) | EC50 [µg/mL]
COc1ccc(-c2oc3cc(OC)c(OC)c(OC)c3c(=O)c2OC)cc1OC [HEXAMETHOXYFLAVONE] | > 20
CCC(=O)Oc1cc(-c2oc3cc(OC)c(OC)c(OC(=O)CC)c3c(=O)c2OC)ccc1OC | 0.4 (≈ 0.822 µM)
CCCCCC(=O)Oc1cc(-c2oc3cc(OC)c(OC)c(OC(=O)CCCCC)c3c(=O)c2OC)ccc1OC | 0.5 (≈ 0.876 µM)
COc1ccc(-c2oc3cc(OC)c(OC)c(OC(C)=O)c3c(=O)c2OC)cc1OC(C)=O | 0.1 (≈ 0.218 µM)
COc1ccc(-c2oc3cc(OC)c(OC)c(O)c3c(=O)c2OC)cc1OC(=O)c1ccccc1 | > 20
C=CCCC(=O)Oc1cc(-c2oc3cc(OC)c(OC)c(OC(=O)CCC=C)c3c(=O)c2OC)ccc1OC | 0.7 (≈ 1.3 µM)
CCCC(=O)Oc1cc(-c2oc3cc(OC)c(OC)c(OC(=O)CCC)c3c(=O)c2OC)ccc1OC | 0.8 (≈ 1.55 µM)
COc1ccc(-c2oc3cc(OC)c(OC)c(O)c3c(=O)c2OC)cc1O [CASTICIN] | 0.5 (≈ 1.34 µM)
COc1ccc(-c2oc3cc(OC)c(OC)c(OC(=O)c4ccccc4)c3c(=O)c2OC)cc1OC(=O)c1ccccc1 | > 20

test system: LNCaP; test: Inhibition of human LNCAP cells propagated in hollow fibers via subcutaneous site of NCr nu/nu mouse at 10 to 40 mg/kg, ip once daily after 7 days of implantation relative to control; assay type: functional; conditions: dose mg/kg 10-40; outline: as §1

Structure (SMILES) | inhibition (INH) [%]
CCCCCC(=O)Oc1cc(-c2oc3cc(OC)c(OC)c(OC(=O)CCCCC)c3c(=O)c2OC)ccc1OC | 0

test system: LNCaP; test: Inhibition of human LNCAP cells propagated in hollow fibers via intraperitoneal site of NCr nu/nu mouse at 10 to 40 mg/kg, ip once daily after 7 days of implantation relative to control; assay type: functional; conditions: dose mg/kg 10-40; outline: as §1

Structure (SMILES) | inhibition (INH) [%]
CCCCCC(=O)Oc1cc(-c2oc3cc(OC)c(OC)c(OC(=O)CCCCC)c3c(=O)c2OC)ccc1OC | 0

test system: KB; test: Cytotoxicity against human KB cells; assay type: functional; conditions: read-out: ED50 (the source's name)

Structure (SMILES) | EC50 [µg/mL]
COc1ccc(-c2oc3cc(OC)c(OC)c(OC)c3c(=O)c2OC)cc1OC [HEXAMETHOXYFLAVONE] | > 20
CCC(=O)Oc1cc(-c2oc3cc(OC)c(OC)c(OC(=O)CC)c3c(=O)c2OC)ccc1OC | 0.6 (≈ 1.23 µM)
CCCCCC(=O)Oc1cc(-c2oc3cc(OC)c(OC)c(OC(=O)CCCCC)c3c(=O)c2OC)ccc1OC | 0.5 (≈ 0.876 µM)
COc1ccc(-c2oc3cc(OC)c(OC)c(OC(C)=O)c3c(=O)c2OC)cc1OC(C)=O | 0.2 (≈ 0.436 µM)
COc1ccc(-c2oc3cc(OC)c(OC)c(O)c3c(=O)c2OC)cc1OC(=O)c1ccccc1 | > 20
C=CCCC(=O)Oc1cc(-c2oc3cc(OC)c(OC)c(OC(=O)CCC=C)c3c(=O)c2OC)ccc1OC | 0.6 (≈ 1.11 µM)
CCCC(=O)Oc1cc(-c2oc3cc(OC)c(OC)c(OC(=O)CCC)c3c(=O)c2OC)ccc1OC | 0.5 (≈ 0.972 µM)
COc1ccc(-c2oc3cc(OC)c(OC)c(O)c3c(=O)c2OC)cc1O [CASTICIN] | 0.2 (≈ 0.534 µM)
COc1ccc(-c2oc3cc(OC)c(OC)c(OC(=O)c4ccccc4)c3c(=O)c2OC)cc1OC(=O)c1ccccc1 | > 20

test system: Lu1; test: Cytotoxicity against human Lu1 cells; assay type: functional; conditions: read-out: ED50 (the source's name)

Structure (SMILES) | EC50 [µg/mL]
COc1ccc(-c2oc3cc(OC)c(OC)c(OC)c3c(=O)c2OC)cc1OC [HEXAMETHOXYFLAVONE] | > 20
CCC(=O)Oc1cc(-c2oc3cc(OC)c(OC)c(OC(=O)CC)c3c(=O)c2OC)ccc1OC | 1 (≈ 2.06 µM)
CCCCCC(=O)Oc1cc(-c2oc3cc(OC)c(OC)c(OC(=O)CCCCC)c3c(=O)c2OC)ccc1OC | 0.7 (≈ 1.23 µM)
COc1ccc(-c2oc3cc(OC)c(OC)c(OC(C)=O)c3c(=O)c2OC)cc1OC(C)=O | 0.7 (≈ 1.53 µM)
COc1ccc(-c2oc3cc(OC)c(OC)c(O)c3c(=O)c2OC)cc1OC(=O)c1ccccc1 | 16.5 (≈ 34.5 µM)
C=CCCC(=O)Oc1cc(-c2oc3cc(OC)c(OC)c(OC(=O)CCC=C)c3c(=O)c2OC)ccc1OC | 1.4 (≈ 2.6 µM)
CCCC(=O)Oc1cc(-c2oc3cc(OC)c(OC)c(OC(=O)CCC)c3c(=O)c2OC)ccc1OC | 1.7 (≈ 3.3 µM)
COc1ccc(-c2oc3cc(OC)c(OC)c(O)c3c(=O)c2OC)cc1O [CASTICIN] | 0.8 (≈ 2.14 µM)
COc1ccc(-c2oc3cc(OC)c(OC)c(OC(=O)c4ccccc4)c3c(=O)c2OC)cc1OC(=O)c1ccccc1 | 6.5 (≈ 11.2 µM)

test system: P388; test: In vivo growth inhibition of mouse P388 cells at 135 mg/kg, ip relative to control; assay type: functional; conditions: route intraperitoneal
Outline: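 Mouse P-388 leukemia model run under a standard protocol. Compound given intraperitoneally at 135 mg/kg/injection, and activity was expressed as T/C value (%).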

Structure (SMILES) | T/C [%]
CCCCCC(=O)Oc1cc(-c2oc3cc(OC)c(OC)c(OC(=O)CCCCC)c3c(=O)c2OC)ccc1OC | 100

test system: KB; test: Inhibition of human KB cells propagated in hollow fibers via subcutaneous site of NCr nu/nu mouse at 10 to 40 mg/kg, ip once daily after 7 days of implantation relative to control; assay type: functional; conditions: dose mg/kg 10-40; outline: as §1

Structure (SMILES) | inhibition (INH) [%]
CCCCCC(=O)Oc1cc(-c2oc3cc(OC)c(OC)c(OC(=O)CCCCC)c3c(=O)c2OC)ccc1OC | 0

test system: not listed separately; test: Cytotoxicity against HUVEC; assay type: cell-based; conditions: human, read-out: ED50 (the source's name)

Structure (SMILES) | CC50 [µg/mL]
COc1ccc(-c2oc3cc(OC)c(OC)c(OC)c3c(=O)c2OC)cc1OC [HEXAMETHOXYFLAVONE] | > 20
CCC(=O)Oc1cc(-c2oc3cc(OC)c(OC)c(OC(=O)CC)c3c(=O)c2OC)ccc1OC | 6.5 (≈ 13.4 µM)
CCCCCC(=O)Oc1cc(-c2oc3cc(OC)c(OC)c(OC(=O)CCCCC)c3c(=O)c2OC)ccc1OC | 11.1 (≈ 19.5 µM)
COc1ccc(-c2oc3cc(OC)c(OC)c(OC(C)=O)c3c(=O)c2OC)cc1OC(C)=O | 0.1 (≈ 0.218 µM)
COc1ccc(-c2oc3cc(OC)c(OC)c(O)c3c(=O)c2OC)cc1OC(=O)c1ccccc1 | 20 (≈ 41.8 µM)
C=CCCC(=O)Oc1cc(-c2oc3cc(OC)c(OC)c(OC(=O)CCC=C)c3c(=O)c2OC)ccc1OC | 5.5 (≈ 10.2 µM)
CCCC(=O)Oc1cc(-c2oc3cc(OC)c(OC)c(OC(=O)CCC)c3c(=O)c2OC)ccc1OC | > 20
COc1ccc(-c2oc3cc(OC)c(OC)c(O)c3c(=O)c2OC)cc1O [CASTICIN] | 0.6 (≈ 1.6 µM)
COc1ccc(-c2oc3cc(OC)c(OC)c(OC(=O)c4ccccc4)c3c(=O)c2OC)cc1OC(=O)c1ccccc1 | > 20
